Measurements from ChEMBL document CHEMBL1153817, “New resorcinol-anandamide "hybrids" as potent cannabinoid receptor ligands endowed with antinociceptive activity in vivo” (J Med Chem, 2009).
Calls of active or inactive are those of the source. No cut-off for these calls is given here.

What was measured:
[1] = target: T1, Cannabinoid receptor 2 (Homo sapiens, UniProt P34972); assay: Binding affinity to human recombinant CB2 receptor expressed in african green monkey COS cells by radioligand binding assay; assay type: cell-based
[2] = target: T2, Cannabinoid receptor 1 (Homo sapiens, UniProt P21554); assay: Displacement of [3H]CP-55940 form human CB1 receptor expressed in HEK cells at 10 uM; assay type: cell-based; details: HEK293
[3] = target: T1, Cannabinoid receptor 2; assay: Displacement of [3H]CP-55940 form human CB2 receptor expressed in HEK cells at 10 uM; assay type: cell-based; details: HEK293
[4] = system: COS; assay: Selectivity index, ratio of Ki for human CB2 receptor to Ki for human CB1 receptor expressed in african green monkey COS cells; assay type: cell-based
Summary of the method: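 Ki at COS-expressed human CB1 and CB2 each from [3H]CP-55,940 displacement (0.14 nM for CB1), IC50 converted via Cheng-Prusoff, mean of 3 experiments; index taken as ratio of the two Ki values.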

[5] = target: T2, Cannabinoid receptor 1; assay: Binding affinity to human recombinant CB1 receptor expressed in african green monkey COS cells by radioligand binding assay; assay type: cell-based
[6] = target: T3, Cannabinoid receptor 1 (Rattus norvegicus, UniProt P20272); assay: Binding affinity to CB1 receptor in rat spleen membrane; assay type: cell membranes
[7] = target: T4, Cannabinoid receptor 2 (Rattus norvegicus, UniProt Q9QZN9); assay: Binding affinity to CB2 receptor in rat spleen membrane; assay type: cell membranes
T4 sequence (Q9QZN9 whole entry): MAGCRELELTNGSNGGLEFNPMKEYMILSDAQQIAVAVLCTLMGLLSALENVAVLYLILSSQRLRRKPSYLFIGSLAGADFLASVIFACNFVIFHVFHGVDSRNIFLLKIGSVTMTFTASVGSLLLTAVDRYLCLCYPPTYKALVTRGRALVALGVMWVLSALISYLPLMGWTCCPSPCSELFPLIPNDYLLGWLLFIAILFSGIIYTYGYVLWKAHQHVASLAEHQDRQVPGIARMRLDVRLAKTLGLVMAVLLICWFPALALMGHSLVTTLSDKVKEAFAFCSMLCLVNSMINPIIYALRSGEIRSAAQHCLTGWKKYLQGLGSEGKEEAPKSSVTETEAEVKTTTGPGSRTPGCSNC

[8] = target: T4, Cannabinoid receptor 2; assay: Binding affinity to CB2 receptor in rat brain membrane; assay type: cell membranes
[9] = target: T3, Cannabinoid receptor 1; assay: Binding affinity to CB1 receptor in rat brain membrane; assay type: cell membranes
[10] = system: Mus musculus; assay: Antinociceptive activity against formalin-induced paw pain in mouse at 1 mg/kg, ip pretreated 15 mins before formalin challenge assessed after 30 to 45 mins in presence of CB2 receptor-antagonist AM630; assay type: functional, organism-based; design: dose 1 mg/kg
Summary of the method: (§1)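 Formalin (1.25% in saline, 30 µL) injected into dorsal hind paw; mice randomised, n = 8-10 per group, one treatment each. Test drug given ip in 10% DMSO/saline 15 min pre-formalin; rimonabant or AM630 (1 mg/kg ip) given 5 min before test drug. Lifting, licking, shaking, flinching timed per 5 min over 60 min; one-way ANOVA with Bonferroni.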

[11] = system: Mus musculus; assay: Antinociceptive activity against formalin-induced paw pain in mouse at 1 mg/kg, ip pretreated 15 mins before formalin challenge assessed after 30 to 45 mins in presence of CB1 receptor-antagonist rimonabant; assay type: functional, organism-based; design: dose 1 mg/kg; summary of the method: as §1
[12] = system: Mus musculus; assay: Antinociceptive activity against formalin-induced paw pain in mouse at 1 mg/kg, ip pretreated 15 mins before formalin challenge assessed after 30 to 45 mins; assay type: functional, organism-based; design: dose 1 mg/kg; summary of the method: as §1

T3 sequence (P20272 whole entry): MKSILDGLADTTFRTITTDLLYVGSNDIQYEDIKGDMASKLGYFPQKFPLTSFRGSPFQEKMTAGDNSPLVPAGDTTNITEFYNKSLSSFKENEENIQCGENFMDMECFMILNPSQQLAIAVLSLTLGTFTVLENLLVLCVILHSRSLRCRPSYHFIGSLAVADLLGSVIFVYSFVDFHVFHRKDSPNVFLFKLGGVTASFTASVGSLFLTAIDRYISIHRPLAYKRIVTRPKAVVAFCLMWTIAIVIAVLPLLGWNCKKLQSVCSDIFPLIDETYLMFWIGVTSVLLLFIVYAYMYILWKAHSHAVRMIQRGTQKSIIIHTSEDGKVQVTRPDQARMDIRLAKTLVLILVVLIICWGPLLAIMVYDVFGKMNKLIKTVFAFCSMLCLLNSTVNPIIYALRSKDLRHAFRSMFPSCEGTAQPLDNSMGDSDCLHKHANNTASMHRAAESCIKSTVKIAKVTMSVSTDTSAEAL
T1 sequence (P34972 whole entry): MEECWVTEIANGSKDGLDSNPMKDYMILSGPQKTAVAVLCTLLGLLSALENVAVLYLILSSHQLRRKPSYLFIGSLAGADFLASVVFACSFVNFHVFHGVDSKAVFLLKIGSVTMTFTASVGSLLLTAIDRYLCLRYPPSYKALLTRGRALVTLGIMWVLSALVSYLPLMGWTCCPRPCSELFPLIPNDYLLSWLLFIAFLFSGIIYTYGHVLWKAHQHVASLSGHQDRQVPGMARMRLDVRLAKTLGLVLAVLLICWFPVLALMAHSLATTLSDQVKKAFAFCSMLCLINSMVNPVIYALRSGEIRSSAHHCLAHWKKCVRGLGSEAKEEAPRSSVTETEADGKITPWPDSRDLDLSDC
T2 sequence (P21554 whole entry): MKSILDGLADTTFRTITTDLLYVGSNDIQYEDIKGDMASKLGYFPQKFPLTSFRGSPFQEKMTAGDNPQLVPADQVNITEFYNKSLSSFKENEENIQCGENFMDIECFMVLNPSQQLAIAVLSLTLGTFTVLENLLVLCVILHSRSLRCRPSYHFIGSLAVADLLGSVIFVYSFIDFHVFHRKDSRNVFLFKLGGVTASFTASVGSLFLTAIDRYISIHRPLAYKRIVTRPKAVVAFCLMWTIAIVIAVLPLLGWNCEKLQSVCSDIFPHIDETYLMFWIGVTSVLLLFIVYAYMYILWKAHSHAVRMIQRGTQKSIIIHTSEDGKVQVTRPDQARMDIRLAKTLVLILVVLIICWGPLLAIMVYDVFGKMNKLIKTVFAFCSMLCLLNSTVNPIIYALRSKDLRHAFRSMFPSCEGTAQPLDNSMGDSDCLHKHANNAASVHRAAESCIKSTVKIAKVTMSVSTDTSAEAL

## CCCCCCCOc1cc(O)cc(OCCCCCCCCCCC(=O)NC2CC2)c1
[1]; read-out: Ki
  Ki: 210 nM
[2]
  Activity: > 50%
[3]
  Activity: > 50%
[4]
  Ratio Ki: 10.6 µM
[5]; read-out: Ki
  Ki: 2220 nM

## CCCCCc1cc(O)cc(OCCCCCCCCCCC(=O)NC2CC2)c1
[4]
  Ratio Ki: 0.4 µM

## O=C(CCCCCCCCCCOc1cc(O)cc(O)c1)NCC1CC1
[1]; cos
  Ki: Not Active
[1]; read-out: pKi (converted)
  Ki: 10000 nM
[2]
  Activity: > 50%
[6]
  IC50: > 10 µM
[3]
  Activity: > 50%
[7]
  IC50: > 10 µM
[8]
  IC50: > 10 µM
[9]
  IC50: > 10 µM
[5]; cos
  Ki: Not Active
[5]; read-out: pKi (converted)
  Ki: 10000 nM

## CCCCCCC(C)(C)c1cc(O)cc(OCCCCCCCCCCC(=O)NCC2CC2)c1
[1]; read-out: Ki
  Ki: 35 nM
[2]
  Activity: > 50%
[3]
  Activity: > 50%
[4]
  Ratio Ki: 28.6 µM
[5]; read-out: Ki
  Ki: 1000 nM

## O=C(CCCCCCCCCCOc1cc(O)cc(O)c1)NC1CC1
[1]; cos
  Ki: Not Active
[1]; read-out: pKi (converted)
  Ki: 10000 nM
[2]
  Activity: > 50%
[6]
  IC50: > 10 µM
[3]
  Activity: > 50%
[7]
  IC50: > 10 µM
[8]
  IC50: > 10 µM
[9]
  IC50: > 10 µM
[5]; cos
  Ki: Not Active
[5]; read-out: pKi (converted)
  Ki: 10000 nM

## CC(C)CCOc1cc(O)cc(OCCCCCCCCCCC(=O)NCC2CC2)c1
[1]; read-out: Ki
  Ki: 200 nM
[2]
  Activity: > 50%
[3]
  Activity: > 50%
[4]
  Ratio Ki: 11.5 µM
[5]; read-out: Ki
  Ki: 2300 nM

## CCCCOc1cc(O)cc(OCCCCCCCCCCC(=O)NCCO)c1
[1]; read-out: Ki
  Ki: 1620 nM
[2]
  Activity: > 50%
[3]
  Activity: > 50%
[4]
  Ratio Ki: 1.5 µM
[5]; read-out: Ki
  Ki: 2410 nM

## CCCCCCC(C)(C)c1cc(O)cc(OCCCCCCCC(=O)NCC2CC2)c1
[1]; read-out: Ki
  Ki: 34 nM
[2]
  Activity: > 50%
[3]
  Activity: > 50%
[4]
  Ratio Ki: 2.9 µM
[5]; read-out: Ki
  Ki: 100 nM

## CC(C)CCOc1cc(O)cc(OCCCCCCCCCCC(=O)NCCO)c1
[1]; read-out: Ki
  Ki: 570 nM
[2]
  Activity: > 50%
[3]
  Activity: > 50%
[4]
  Ratio Ki: 5.1 µM
[5]; read-out: Ki
  Ki: 2880 nM

## CCCCCCC(C)(C)c1cc(O)cc(OCCCCCCCC(=O)NCCO)c1
[1]; read-out: Ki
  Ki: 160 nM
[2]
  Activity: > 50%
[3]
  Activity: > 50%
[4]
  Ratio Ki: 0.4 µM
[5]; read-out: Ki
  Ki: 56 nM

## CCCCCCC(C)(C)c1cc(O)cc(OCCCCCCCCCCC(=O)NCCO)c1
[1]; read-out: Ki
  Ki: 30 nM
[2]
  Activity: > 50%
[3]
  Activity: > 50%
[4]
  Ratio Ki: 10.3 µM
[5]; read-out: Ki
  Ki: 310 nM

## CCCCCCC(C)(C)c1cc(O)cc(OCCCCCCCC(=O)NC2CC2)c1
[1]; read-out: Ki
  Ki: 7.9 nM
[2]
  Activity: > 50%
[10]
  Activity: inactive
[3]
  Activity: > 50%
[4]
  Ratio Ki: 0.7 µM
[11]
  Activity: inactive
[5]; read-out: Ki
  Ki: 5.6 nM
[12]
  Activity: Active

## CCCCOc1cc(O)cc(OCCCCCCCCCCC(=O)NC2CC2)c1
[1]; read-out: Ki
  Ki: 120 nM
[2]
  Activity: > 50%
[3]
  Activity: > 50%
[4]
  Ratio Ki: 2.3 µM
[5]; read-out: Ki
  Ki: 280 nM

## CC(C)CCOc1cc(O)cc(OCCCCCCCCCCC(=O)NC2CC2)c1
[1]; read-out: Ki
  Ki: 130 nM
[2]
  Activity: > 50%
[3]
  Activity: > 50%
[4]
  Ratio Ki: 1.7 µM
[5]; read-out: Ki
  Ki: 220 nM

## CCCCCCCOc1cc(O)cc(OCCCCCCCCCCC(=O)NCCO)c1
[1]; read-out: Ki
  Ki: 2420 nM
[2]
  Activity: > 50%
[3]
  Activity: > 50%
[4]
  Ratio Ki: 1.3 µM
[5]; read-out: Ki
  Ki: 3070 nM

## CCCCCCC(C)(C)c1cc(O)cc(OCCCCCCCCCCC(=O)NCc2ccc(O)c(OC)c2)c1
[1]; read-out: Ki
  Ki: 510 nM
[2]
  Activity: > 50%
[3]
  Activity: > 50%
[4]
  Ratio Ki: 5.5 µM
[5]; read-out: Ki
  Ki: 2820 nM

## CCCCCCC(C)(C)c1cc(O)cc(OCCCCCCCCCCCC(=O)NCCO)c1
[1]; read-out: Ki
  Ki: 80 nM
[2]
  Activity: > 50%
[3]
  Activity: > 50%
[4]
  Ratio Ki: 10.3 µM
[5]; read-out: Ki
  Ki: 820 nM

## CCCCCCC(C)(C)c1cc(O)cc(OCCCCCCCCCCCC(=O)NC2CC2)c1
[1]; read-out: Ki
  Ki: 20 nM
[2]
  Activity: > 50%
[3]
  Activity: > 50%
[4]
  Ratio Ki: 8.5 µM
[5]; read-out: Ki
  Ki: 170 nM

## CCCCCCC(C)(C)c1cc(O)cc(OCCCCCCCCCCC(=O)NC2CC2)c1
[1]; read-out: Ki
  Ki: 7.9 nM
[2]
  Activity: > 50%
[3]
  Activity: > 50%
[4]
  Ratio Ki: 2.7 µM
[5]; read-out: Ki
  Ki: 21 nM

## O=C(CCCCCCCCCCOc1cc(O)cc(O)c1)NCCO
[1]; cos
  Ki: Not Active
[1]; read-out: pKi (converted)
  Ki: 10000 nM
[2]
  Activity: > 50%
[6]
  IC50: > 10 µM
[3]
  Activity: > 50%
[7]
  IC50: > 10 µM
[8]
  IC50: > 10 µM
[9]
  IC50: > 10 µM
[5]; cos
  Ki: Not Active
[5]; read-out: pKi (converted)
  Ki: 10000 nM

## CCCCCCC(C)(C)c1cc(O)cc(OCCCCCCCCCCCC(=O)NCC2CC2)c1
[1]; read-out: Ki
  Ki: 600 nM
[2]
  Activity: > 50%
[3]
  Activity: > 50%
[4]
  Ratio Ki: 9 µM
[5]; read-out: Ki
  Ki: 5400 nM

## CCCCCCC(C)(C)c1cc(O)cc(OCCCCCCCCCCC(=O)NCCc2ccc(O)c(O)c2)c1
[1]; read-out: Ki
  Ki: 5000 nM
[2]
  Activity: > 50%
[3]
  Activity: > 50%
[4]
  Ratio Ki: 0.7 µM
[5]; read-out: Ki
  Ki: 3400 nM
